In ChEMBL document CHEMBL1156708, “Enamines as novel antibacterials and their structure-activity relationships” (2008):
In brackets after ≈: the same amount, converted by molar mass.

Tests used:
Assay type in all cases: functional
Bacillus subtilis = test: Antibacterial activity against Bacillus subtilis ATCC 6633 after 24 hrs by MTT assay; settings: ATCC 6633, 24 h
Summary of the method: (§1)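 Broth microdilution MIC in MH medium; compounds from 50 mg/mL DMSO stock serially diluted in medium in microtitration plates. Inoculum about 10⁵ cfu/mL; incubated at 37 °C for 24 h. MIC read visually, then PBS containing 2 mg MTT/mL added per well; after 12 h further incubation at room temperature, OD read at 550 nm.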

Escherichia coli = test: Antibacterial activity against Escherichia coli ATCC 35218 after 24 hrs by MTT assay; settings: ATCC 35218, 24 h; summary of the method: as §1
Pseudomonas fluorescens = test: Antibacterial activity against Pseudomonas fluorescens ATCC 13525 after 24 hrs by MTT assay; settings: ATCC 13525, 24 h; summary of the method: as §1
Staphylococcus aureus = test: Antibacterial activity against Staphylococcus aureus ATCC 6538 after 24 hrs by MTT assay; settings: ATCC 6538, 24 h; summary of the method: as §1
Aspergillus niger = test: Antifungal activity against Aspergillus niger ATCC 16404 after 48 hrs by MTT assay; settings: ATCC 16404, 48 h
Summary of the method: (§2)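 MIC determined by serial dilution in RPMI-1640 medium in microtitration plates, compounds from 50 mg/mL DMSO stock. Fungal suspension about 10⁵ cfu/mL, incubated at 37 °C for 48 h. Visual MIC reading followed by addition of PBS with 2 mg MTT/mL; OD at 550 nm measured after 12 h at room temperature.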

Candida albicans = test: Antifungal activity against Candida albicans ATCC 10231 after 48 hrs by MTT assay; settings: ATCC 10231, 48 h; summary of the method: as §2
Trichophyton rubrum = test: Antifungal activity against Trichophyton rubrum ATCC 10218 after 48 hrs by MTT assay; settings: ATCC 10218, 48 h; summary of the method: as §2

Row | Compound | MIC (Bacillus subtilis) | MIC (Escherichia coli) | MIC (Pseudomonas fluorescens) | MIC (Staphylococcus aureus) | MIC (Aspergillus niger) | MIC (Candida albicans) | MIC (Trichophyton rubrum)
1 | CCOC(=O)/C(=C/Nc1cc(Br)c(O)c(Br)c1)c1ccc(Cl)cc1 | > 50 µg/mL | > 50 µg/mL | 3.7 µg/mL (≈ 7.78 µM) | 1 µg/mL (≈ 2.1 µM) | > 50 µg/mL | > 50 µg/mL | > 50 µg/mL
2 | CCOC(=O)/C(=C/Nc1ccc(Br)cc1Br)c1ccc(Cl)cc1 | > 50 µg/mL | > 50 µg/mL | 4.5 µg/mL (≈ 9.79 µM) | 8.2 µg/mL (≈ 17.8 µM) | > 50 µg/mL | > 50 µg/mL | > 50 µg/mL
3 | CCOC(=O)/C(=C/N1CCCc2ccccc21)c1ccc(Cl)cc1 | > 50 µg/mL | > 50 µg/mL | 38.5 µg/mL (≈ 113 µM) | > 50 µg/mL | > 50 µg/mL | > 50 µg/mL | > 50 µg/mL
4 | CCOC(=O)/C(=C/N1CCCc2ccccc21)c1ccc(OC)cc1 | > 50 µg/mL | > 50 µg/mL | 41.5 µg/mL (≈ 123 µM) | > 50 µg/mL | > 50 µg/mL | > 50 µg/mL | > 50 µg/mL
5 | CCOC(=O)/C(=C\Nc1ccc(F)cc1F)c1ccc(Cl)cc1 | > 50 µg/mL | 47.3 µg/mL (≈ 140 µM) | > 50 µg/mL | > 50 µg/mL | > 50 µg/mL | > 50 µg/mL | > 50 µg/mL
6 | CCOC(=O)/C(=C/Nc1ccc(F)cc1F)c1ccc(Cl)cc1 | > 50 µg/mL | 48 µg/mL (≈ 142 µM) | > 50 µg/mL | 40.9 µg/mL (≈ 121 µM) | > 50 µg/mL | > 50 µg/mL | > 50 µg/mL
7 | CCOC(=O)/C(=C\Nc1ccc(O)cc1)c1ccc(Cl)cc1 | > 50 µg/mL | 38.9 µg/mL (≈ 122 µM) | 13.1 µg/mL (≈ 41.2 µM) | 44.9 µg/mL (≈ 141 µM) | > 50 µg/mL | > 50 µg/mL | > 50 µg/mL
8 | CCOC(=O)/C(=C\Nc1ccc(Cl)cc1Cl)c1ccc(Cl)cc1 | > 50 µg/mL | > 50 µg/mL | > 50 µg/mL | > 50 µg/mL | > 50 µg/mL | > 50 µg/mL | > 50 µg/mL
9 | CCOC(=O)/C(=C/Nc1cc(Br)c(OC)c(Br)c1)c1ccc(Cl)cc1 | > 50 µg/mL | > 50 µg/mL | 6.1 µg/mL (≈ 12.5 µM) | 2.2 µg/mL (≈ 4.49 µM) | > 50 µg/mL | > 50 µg/mL | > 50 µg/mL
10 | CCOC(=O)/C(=C\Nc1ccc(Br)cc1Br)c1ccc(Cl)cc1 | > 50 µg/mL | > 50 µg/mL | 23.8 µg/mL (≈ 51.8 µM) | 32.1 µg/mL (≈ 69.8 µM) | > 50 µg/mL | > 50 µg/mL | > 50 µg/mL
11 | NC[C@H]1O[C@H](O[C@H]2[C@H](O)[C@@H](O[C@H]3O[C@H](CO)[C@@H](O)[C@H](N)[C@H]3O)[C@H](N)C[C@@H]2N)[C@H](O)[C@@H](O)[C@@H]1O [KANAMYCIN] | 0.39 µg/mL (≈ 0.805 µM) | 3.9 µg/mL (≈ 8.05 µM) | 3.9 µg/mL (≈ 8.05 µM) | 1 µg/mL (≈ 2.06 µM) |  |  | 
12 | CC(=O)N1CCN(c2ccc(OCC3COC(Cn4ccnc4)(c4ccc(Cl)cc4Cl)O3)cc2)CC1 (stereo unspecified) [KETOCONAZOLE] |  |  |  |  | 7.8 µg/mL (≈ 14.7 µM) | 3.9 µg/mL (≈ 7.34 µM) | 3.9 µg/mL (≈ 7.34 µM)
13 | CC1(C)S[C@@H]2[C@H](NC(=O)Cc3ccccc3)C(=O)N2[C@H]1C(=O)O [PENICILLIN G] | 0.78 µg/mL (≈ 2.33 µM) |  |  | 2 µg/mL (≈ 5.98 µM) |  |  | 

More lines, now with the values ahead:

Row | MIC (Bacillus subtilis) | MIC (Escherichia coli) | MIC (Pseudomonas fluorescens) | MIC (Staphylococcus aureus) | MIC (Aspergillus niger) | MIC (Candida albicans) | MIC (Trichophyton rubrum) | Compound
14 | > 50 µg/mL | > 50 µg/mL | > 50 µg/mL | > 50 µg/mL | > 50 µg/mL | > 50 µg/mL | > 50 µg/mL | CCOC(=O)/C(=C\Nc1cc(Cl)cc(Cl)c1)c1ccc(Cl)cc1
15 | > 50 µg/mL | > 50 µg/mL | 25.7 µg/mL (≈ 69.3 µM) | 1.1 µg/mL (≈ 2.97 µM) | > 50 µg/mL | > 50 µg/mL | > 50 µg/mL | CCOC(=O)/C(=C/Nc1cc(Cl)cc(Cl)c1)c1ccc(Cl)cc1
16 | > 50 µg/mL | > 50 µg/mL | > 50 µg/mL | > 50 µg/mL | > 50 µg/mL | > 50 µg/mL | > 50 µg/mL | CCOC(=O)/C(=C\Nc1cc(F)cc(F)c1)c1ccc(Cl)cc1
17 | 48.2 µg/mL (≈ 143 µM) | 13.5 µg/mL (≈ 40 µM) | 31.5 µg/mL (≈ 93.3 µM) | 1.9 µg/mL (≈ 5.63 µM) | > 50 µg/mL | > 50 µg/mL | > 50 µg/mL | CCOC(=O)/C(=C/Nc1cc(F)cc(F)c1)c1ccc(Cl)cc1
18 | > 50 µg/mL | > 50 µg/mL | 1.6 µg/mL (≈ 4.42 µM) | 0.9 µg/mL (≈ 2.49 µM) | > 50 µg/mL | > 50 µg/mL | > 50 µg/mL | CCOC(=O)/C(=C/Nc1cc(OC)cc(OC)c1)c1ccc(Cl)cc1
19 | > 50 µg/mL | > 50 µg/mL | 36.3 µg/mL (≈ 100 µM) | > 50 µg/mL | > 50 µg/mL | > 50 µg/mL | > 50 µg/mL | CCOC(=O)/C(=C\Nc1cc(OC)cc(OC)c1)c1ccc(Cl)cc1
20 | > 50 µg/mL | > 50 µg/mL | 7.1 µg/mL (≈ 19.2 µM) | 12.3 µg/mL (≈ 33.2 µM) | > 50 µg/mL | > 50 µg/mL | > 50 µg/mL | CCOC(=O)/C(=C/Nc1ccc(Cl)cc1Cl)c1ccc(Cl)cc1
21 | 49.8 µg/mL (≈ 156 µM) | 43.4 µg/mL (≈ 136 µM) | > 50 µg/mL | > 50 µg/mL | > 50 µg/mL | > 50 µg/mL | > 50 µg/mL | CCOC(=O)/C(=C\Nc1ccc(F)cc1)c1ccc(Cl)cc1
22 | 43.3 µg/mL (≈ 88.4 µM) | 48.6 µg/mL (≈ 99.3 µM) | 48.1 µg/mL (≈ 98.2 µM) | 47.7 µg/mL (≈ 97.4 µM) | > 50 µg/mL | > 50 µg/mL | > 50 µg/mL | CCOC(=O)/C(=C\Nc1cc(Br)c(OC)c(Br)c1)c1ccc(Cl)cc1
23 | > 50 µg/mL | > 50 µg/mL | > 50 µg/mL | 35.6 µg/mL (≈ 111 µM) | > 50 µg/mL | > 50 µg/mL | > 50 µg/mL | CCOC(=O)/C(=C/Nc1ccc(F)cc1)c1ccc(Cl)cc1
24 | > 50 µg/mL | > 50 µg/mL | 1.5 µg/mL (≈ 4.72 µM) | 0.5 µg/mL (≈ 1.57 µM) | > 50 µg/mL | > 50 µg/mL | > 50 µg/mL | CCOC(=O)/C(=C/Nc1ccc(O)cc1)c1ccc(Cl)cc1
25 | > 50 µg/mL | > 50 µg/mL | > 50 µg/mL | 41.2 µg/mL (≈ 129 µM) | > 50 µg/mL | > 50 µg/mL | > 50 µg/mL | CCOC(=O)/C(=C/Nc1ccccc1F)c1ccc(Cl)cc1
26 | > 50 µg/mL | > 50 µg/mL | > 50 µg/mL | > 50 µg/mL | > 50 µg/mL | > 50 µg/mL | > 50 µg/mL | CCOC(=O)/C(=C\Nc1cc(Br)c(OCc2ccccc2)c(Br)c1)c1ccc(Cl)cc1
27 | > 50 µg/mL | > 50 µg/mL | 8.5 µg/mL (≈ 15 µM) | 3.4 µg/mL (≈ 6.01 µM) | > 50 µg/mL | > 50 µg/mL | > 50 µg/mL | CCOC(=O)/C(=C/Nc1cc(Br)c(OCc2ccccc2)c(Br)c1)c1ccc(Cl)cc1
28 | > 50 µg/mL | > 50 µg/mL | > 50 µg/mL | 33.5 µg/mL (≈ 70.4 µM) | > 50 µg/mL | > 50 µg/mL | > 50 µg/mL | CCOC(=O)/C(=C\Nc1cc(Br)c(O)c(Br)c1)c1ccc(Cl)cc1
29 | 46.6 µg/mL (≈ 146 µM) | > 50 µg/mL | 46 µg/mL (≈ 144 µM) | > 50 µg/mL | > 50 µg/mL | > 50 µg/mL | > 50 µg/mL | CCOC(=O)/C(=C\Nc1ccccc1F)c1ccc(Cl)cc1
